The data set has as its system MS2 coat protein. As to the kind of experiment: apparent Kd, MS2 coat protein; higher = weaker binding; RNA-MaP array; FMN 200 µM where present. The gist of the method:
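Designs on Illumina sequencing-chip clusters, transcribed by stalled E. coli RNA polymerase, were exposed to SNAP-549-labelled MS2 coat protein in doubling steps from 0.7 or 1.5 nM up to 3 µM, without and then with constant ligand. The buffer held 100 mM Tris-HCl pH 7.5, 80 mM KCl, 4 mM MgCl2, BSA, DTT, yeast tRNA and Tween-20. Apparent Kd values are medians of filtered per-cluster binding-curve fits to green signal normalised to red-channel RNA signal and control-cluster median Fmax.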

Setting [1] is: designed as: OFF switch for flavin mononucleotide, no ligand.
[2] abbreviates: ligand present: flavin mononucleotide, designed as: OFF switch for flavin mononucleotide.
Setting [3] is: designed as: ON switch for flavin mononucleotide, no ligand.
[4] abbreviates: ligand present: flavin mononucleotide, designed as: ON switch for flavin mononucleotide.

As to “CUUUUGUGAGGAUAUCGGUAGUAAUACAAUAGUAUUACUACUGAGAAGGCACAUGAGGAUCACCCAUGUUCCUC”, the “apparent Kd” value was 49.2 nM under setting [1] and 305 nM under setting [2].

As for “GGAUGACAAAGUCAUCCUUAACGAACAUGAGGAUCACCCAUGUAGGAUAUGGAACUCAAAGAGUUCCAGAAGGACAUGUGCCUU”, the “apparent Kd” value is, setting by setting: under setting [1], 33.7 nM; under setting [2], 213 nM.

As for “AGUGUCAUCGAGAAGGCCUCAUGAACAUGAGGAUCACCCAUGUAAGAUGGGAGGAUAUCGAUGAUACAGCUACGUUUCGUAGCA”, the “apparent Kd” value runs as follows: under setting [3], 51.1 nM; under setting [4], 31.9 nM.

As for “AGCUGUGGCCGAGGAUAUCUAAUAAUCCCAACCGAAAUAUAAUCGGACAUGAGGAUCACCCAUGUAGAGAAGGCGGUCUCAGCA”, the “apparent Kd” value reads like this: under setting [1], 143 nM; under setting [2], 307 nM.

As to “GGAUAGGACAGAGGAUAUACGUGCUAGAGAUACUAGCAAAGUUUCCUCACAUGAGGAUCACCCAUGUAGAAGGCUGUCCUAUCG”, the “apparent Kd” value was 21.8 nM under setting [1] and 505 nM under setting [2].

On to “AUGCUUCACACAGGAUAUACAUGAGGAUCACCCAUGUGUCCAAAGUAGCCGACACGAGCUACGUCGUAGAAGGGUGUGAAGCAU”, for which the “apparent Kd” value worked out at 18.8 nM under setting [1] and 87.3 nM under setting [2].

Turning to “AAUUUACAUGAGGAUCACCCAUGUGAGGAUAUGAUACUAUGUACUUCGGUACAUAGUAUCAGAAGGCAUGUGAA”, the “apparent Kd” value worked out at 128 nM under setting [1] and 97.7 nM under setting [2].

As to “UUCAGCUCGUGAGGAUAUACAUGUGCUGGAAACAGCAUUAAAUAAUUCACAUGAGGAUCACCCAUGUAGAAGGCACGAGCUGAG”, the “apparent Kd” value turned out to be 17 nM under setting [1] and 34.4 nM under setting [2].

With “CAGAAGUCAGGAUAUGCAUGGCGGGACUUGCGUCGUGGCGUGCAGAAGGGACAUGAGGAUCACCCAUGUGGAGC”, the “apparent Kd” value is, setting by setting: under setting [1], 118 nM; under setting [2], 182 nM.

As to “UGGAUGUAGGAGAAGGAGGACUUCAUGAGGAUCACCCAUGUGUUAGGACUUAGGAUAUUUGACAACAUGAGGAUCACCCAUGUG”, the “apparent Kd” value reads like this: under setting [3], 60 nM; under setting [4], 52.7 nM.

With “GGAUAGGACAGAGGAUAUACGGCUAGGAGAUACUAGCCACUAUUCCUCACAUGAGGAUCACCCAUGUAGAAGGCUGUCCUAUCG”, the “apparent Kd” value under setting [1] was found to be 16.9 nM and the “apparent Kd” value under setting [2] worked out at 109 nM.

Turning to “UUAACUCAUGUAGGAUAUGCAUGGCGAAGCUACGCAGAAGGACAUGAGGAUCACCCAUGUUCUAGCGUCUGAGUACAGAUGCAA”, the “apparent Kd” value is 43.4 nM under setting [1] and 290 nM under setting [2].

Turning to “AUUUAUGUCAUAGGAUAUAUAAAUAAAUUUAUAACAUGAGGAUCACCCAUGUACUUUAGUAUGAGGUAGAAGGAUGAUAAGAGU”, the “apparent Kd” value under setting [3] is 35.1 nM and the “apparent Kd” value under setting [4] is 26.7 nM.

As to “AACAGGACAGGAUAUACAUGAGGAUCACCCAUGUGAGAAUUAAGUAGAUUGCCACAGAGUAGAAGGGUCCUGGA”, the “apparent Kd” value under setting [1] came out at 66.6 nM and the “apparent Kd” value under setting [2] was found to be 91.2 nM.

Consider “AAAAAACAUGAGGAUCACCCAUGUCAAAAGACAUGAGGAUAUGUACAGACUUCGGUCUGUACAGAAGGCAUGAAAA”, for which the “apparent Kd” value is, setting by setting: under setting [3], 489 nM; under setting [4], 43.6 nM.

With “AUCAGCUCGUGAGGAUAUACGUCACUGCGUCAGCAGUGUGGUAAGAUCACAUGAGGAUCACCCAUGUAGAAGGGACGAGCUGAU”, the “apparent Kd” value reads like this: under setting [1], 15.6 nM; under setting [2], 45.9 nM.

On to “GUACAUGAGCAGAAGGGCAAUUAAUUAAAAUUUUAUGUUUAUCAGAUAUGCAGGAUAUGUUAAACAUGAGGAUCACCCAUGUAC”, for which the “apparent Kd” value runs as follows: under setting [3], 191 nM; under setting [4], 48.5 nM.

“AAGCACAGAGGAUAUACAUGGGUGAUAAAAAUCAUGUAAAAACAUGAGGAUCACCCAUGUAGAAGGCUGUGCAA”: the “apparent Kd” value by setting is: under setting [1], 22 nM; under setting [2], 23.1 nM.

On to “UGAUCACAUGAGGAUCACCCAUGUCAGGAUAUCGUCACUGGAGCUUCGGCUCCAGUGACGAGAAGGGAUAUAAU”, for which the “apparent Kd” value stood at 91.5 nM under setting [1] and 197 nM under setting [2].

“AACGCGUCAGGAUAUAGCGAAACUUAGGUAGUACAACCAUACUAGAAGGGACAUGAGGAUCACCCAUGUGGGUA”: the “apparent Kd” value runs as follows: under setting [1], 209 nM; under setting [2], 104 nM.

“AGUUAAUAUCGAGGAUAUGUCUAGACACAUGAGGAUCACCCAUGUAUGUGUAUAGAAGGCGAUAUUAACAGCAUGUUACAUGCC”: the “apparent Kd” value turned out to be 37.2 nM under setting [3] and 15.6 nM under setting [4].

As for “ACAUCGUGAGACAUGAGGAUCACCCAUGUGUGAUAGUGGGCACAGGAUAUCCAGACUUGGAAUCUGGAGAAGGGUGAUCGUUAA”, the “apparent Kd” value came to 86.7 nM under setting [3] and 129 nM under setting [4].

“AAAACAUGAGGAUCACCCAUGUAAAGAUCGGUUAAUUAAAGUGAGGAUAUACAAAAUUUUAUAUAGUAGAAGGCACUGGGUACA”: the “apparent Kd” value under setting [3] was found to be 30.2 nM and the “apparent Kd” value under setting [4] was 33.4 nM.

As for “AAAAAGCGAGGAUAUACAUGAGGAUCACCCAUGUCAAAAGGUAAGACCGCAGAAAAAAGUAGAAGGCGCAAAAA”, the “apparent Kd” value is 63 nM under setting [1] and 137 nM under setting [2].

(Values after the EternaBench riboswitch data.)
